Autophagy HCS: alters autophagy in cells; hit rate 0.98% among 190,000; calls only at 10 µM (by protocol); MEF GFP-LC3 puncta imaging; test concentration mostly 10 µM; AID 463193;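 active = percentage of spot-positive cells more than 3 SD above its plate mean, without a fluorescence outlier flag or 80% toxicity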
MT stabilizer: stabilizes microtubules in HeLa cells; HeLa tubulin immunostaining HCS, 24 h; share of cells brighter than vehicle mean+2SD; hit rate 0.83% among 200,000; % tubulin-high responders, % at 10 µM;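 active = plate Z-score above 3 for both tubulin-high and condensed-nucleus cell shares, with cell loss under 80%, at 10 µM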;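 note: anti alpha tubulin signal scored within the nucleus-defined area of each cell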
Dynein transport: dynein cargo transport inhibition; 3617.4 mouse cells, GR-EGFP nuclear translocation imaging; test concentration mostly 20 µM; stimulated with dexamethasone, 1 µM; active compounds read low; z-score, hits read low; hit rate 0.47% among 220,000; AID 1381;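 active = plate z-score of nuclear minus cytoplasmic receptor signal below a set negative limit, without overly bright fluorescence or cell loss, cut at about -3.5 in these data, passing the limit was not always enough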;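 note: z-score of nuclear minus cytoplasmic ring GR-EGFP intensity difference per well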
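Also added: dexamethasone, 1.0 µM final. Medium: tet-free, stripped-serum medium. Detection: fixed, Hoechst-stained cells imaged at 10x for EGFP. Read-out: nuclear-to-cytoplasmic GR-EGFP distribution per well. Times: induction 48 h, compound 1 h, agonist 30 min.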
Hsp70 act: switches on Hsp70 transcription; HeLa Hsp70 promoter luciferase reporter, luminescence; scaled: vehicle 0, proteasome-inhibitor control 100%; activation, % at 10 µM; hit rate 0.04% among 200,000; AID 1203;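 active = activation above the mean across all tested compounds plus 3 SD, cutoff set per campaign, cut at about 5.5% in these data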
b-catenin transl: modulators of beta-catenin nuclear translocation; AID 1665; HeLa beta-catenin nuclear translocation, immunofluorescence imaging; hit rate 0.3% among 190,000; nuclear translocation activity, % at 5 µM;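 active = nuclear translocation activity above 50% at 5 µM, with a well cell count of 50 or more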;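 note: per-cell ratio of nuclear to cytoplasmic median beta-catenin stain intensity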
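Test system: HeLa cells, endogenous beta-catenin; Compound: single 5 µM dose plus 0.02–20 µM confirmation series; Times: compound exposure 24 h at 37°C; Signal: fluorescence imaging of beta-catenin antibody stain plus DAPI; Read-out: % activation, nuclear-to-cytoplasmic median beta-catenin signal ratio per cell.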
A number is an active result; n = inactive; x = no result shown; + = active, no number; ! = not confirmed by another sample. Compounds with a hit are over-represented: about 2.1% of the library has one in this group of screens.

SMILES	Autophagy HCS	MT stabilizer	Dynein transport	Hsp70 act	b-catenin transl
O=c1[nH]c(=O)n(Cc2ccco2)c(O)c1/C=N/N1CCCCC1	n	n	n	n	n
COc1cccc(-n2c(CN3CCN(C)CC3)nc3ccc([N+](=O)[O-])cc3c2=O)c1	n	n	n	n	n
O=C(c1ccccc1)C1CCCN(Cc2nc(-c3cnccn3)no2)C1 (stereo not given)	+	n	n	n	n
CCC1(C(=O)c2ccccc2)C2c3ccccc3OC(=O)C21C(C)=O (stereo not given)	x	x	n	x	n
COc1cccc(OC)c1C1=NCC(=O)Nc2c1oc1ccc(Br)cc21	+	14	n	n	n
COc1ccc(/C=C2/C(=O)NC(=S)N(C3CC3)C2=O)cc1CN1C(=O)c2ccccc2C1=O	n	n	-3.6	n	n
CCOc1ccccc1-n1c(O)c(C=Nc2ccc(N(CC)CC)cc2)c(=O)[nH]c1=O	n	22	n	n	n
NC(N)=N/N=C/c1cn(-c2ccccc2)nc1-c1cccs1	+	n	n	n	n
CCC(=NCCN1CCCCC1)c1c(O)n(C)c(=O)n(C)c1=O	+	n	n	n	x
O=c1c2ccccc2nc(-c2cccs2)n1-c1ccccc1	n	n	n	n	x
Cc1ccc(CN2C3CCCC2CC(NC(=O)Nc2cccc(F)c2)C3)cc1 (stereo not given)	+	n	n	n	n
COc1ccc(-n2cnc3cc(C(=O)N4CCC5(CC4)OCCO5)ccc32)cc1	n	13	n	n	n
COc1ccc(CCNC2CCCCC2)cc1OC	n	n	n	n	n
Cn1c(O)c(/C=C2\N=c3ccccc3=C2CCNC(=S)NC2CC2)c(=O)n(C)c1=O	x	x	n	x	n
CCCCn1c(O)c(C(C)=NC(C)c2ccccc2)c(=O)[nH]c1=O (stereo not given)	n	n	n	n	n
O=C1NC(=O)N(Cc2ccc(F)cc2)C(=O)/C1=C\c1ccc(N2CCCC2)cc1	x	x	n	x	n
O=C(c1cc2c(s1)-c1ccccc1OC2)N1CCC2(CC1)OCCO2	n	54	n	n	n
CCC(=O)OC1(Cc2ccc(CC)cc2)CC(C)N(C)CC1C (stereo not given)	x	x	n	x	n
O=C1OC(c2ccc(Cl)cc2)=N/C1=C\N1CC2CC(C1)c1cccc(=O)n1C2 (stereo not given)	x	x	n	x	n
COc1ccc(/C=C2/C(=O)NC(=O)N(c3ccccc3)C2=O)cc1CN1C(=O)c2ccccc2C1=O	x	x	n	x	n
COC(=O)C1=Nc2ccccc2/C1=C\c1c(O)n(-c2ccc(Br)cc2)c(=O)[nH]c1=O	n	n	n	n	n
CCOc1nc(NC(C)C)nc(N2CC3CC(C2)c2cccc(=O)n2C3)n1 (stereo not given)	n	n	n	n	n
OC1/C(=C/c2ccc(Cl)cc2Cl)N2CCC1CC2 (stereo not given)	n	n	n	n	n
Cc1cc(C)c2c(c1)-c1cc(C)nn1C(c1cccnc1)N2 (stereo not given)	n	n	n	n	n
CCCCn1c(O)c(C(CC)=Nc2ccc(OC)cc2OC)c(=O)[nH]c1=O	n	29	n	n	n
SMILES	Autophagy HCS	MT stabilizer	Dynein transport	Hsp70 act	b-catenin transl
c1ccc(-c2ccc(-c3n(-c4ccccn4)c4ccccc4[n+]3-c3ccccn3)cc2)cc1	+	n	n	n	n
O=C(Nc1ccc(Cl)cc1)Nc1nccs1	n	46	n	n	n
COc1ccccc1OP(=O)(Nc1cccnc1)Oc1ccccc1OC	+	n	n	n	n
C=C1C(=O)O[C@@H]2C[C@@H](C)[C@@H]3C=CC(=O)[C@@]3(C)[C@@H](O)[C@H]12	x	x	-3.6	x	n
CC(C)(C)C(=O)NC1CCSC1=O (stereo not given)	n	n	n	n	n
COc1cccc(NP(=O)(Oc2ccc(Cl)cc2)Oc2ccc(Cl)cc2)c1	n	n	n	n	90
O=C(Nc1ccccc1)NC1CC2CCC(C1)N2 (stereo not given)	n	n	n	n	n
COC(=O)C1=C(N)Oc2c(c(=O)oc3ccccc23)C1c1cccnc1 (stereo not given)	n	n	n	n	n
Nc1cc(Cl)c2nonc2c1[N+](=O)[O-]	n	n	-4.2	n	n
CCN(CC)c1ccc(N=Cc2c(O)n(Cc3ccccc3)c(=O)[nH]c2=O)cc1	+!	n	n	n	n
CCN(CC)c1ccc(N=Cc2c(O)n(-c3ccccc3)c(=O)[nH]c2=O)cc1	x	x	n	x	n
CC/C(=N\Nc1ccccc1)c1c(O)n(C)c(=O)n(C)c1=O	n	n	n	n	n
Cc1cc(=O)[nH]c(SCc2nc3ccccc3c(=O)n2-c2ccccc2C)n1	+	n	n	n	n
COc1ccc(C2=NCC(=S)Nc3ccc(Cl)cc32)cc1Cl	n	n	n	n	n
CN(C)c1ccc(/C=C2/C(=N\O)C3CCN2CC3)cc1	x	x	n	x	n
CC1CC(OP(O)(=S)c2ccc(N(C)C)cc2NC(=O)c2cccs2)CC(C)(C)C1 (stereo not given)	n	n	n	n	n
CCn1nc(/C=C/c2ccccc2)nc2c(=O)n(C)c(=O)nc1-2	n	28	n	n	n
O=C(Nc1nccs1)C(Cl)(Cl)Cl	n	n	n	n	n
Cc1cccn2c(=O)c3cc(C(=O)N4CCC5(CC4)OCCO5)n(C)c3nc12	n	34	n	n	n
O=C1CN=C(c2cccs2)c2c(sc3c2CCCC3)N1	n	54	n	n	n
CCCCn1c(O)c(C(CC)=NC(C)c2ccccc2)c(=O)[nH]c1=O (stereo not given)	n	47	n	n	x
O=C(c1cccnc1)C1CCCN(Cc2nc(-c3cnccn3)no2)C1 (stereo not given)	x	x	n	x	n
Cc1ccc(NP(=O)(Oc2ccccc2F)Oc2ccccc2F)cc1C	n	n	n	n	n
O=C(N/N=C/c1c(O)n(Cc2ccc(F)cc2)c(=O)[nH]c1=O)c1ccccc1O	n	14	n	n	n
Cc1c(C=O)c2ccccc2n1Cc1ccc([N+](=O)[O-])cc1	n	n	n	n	n
SMILES	Autophagy HCS	MT stabilizer	Dynein transport	Hsp70 act	b-catenin transl
O=C1NC(=O)N(Cc2ccc(F)cc2)C(=O)/C1=C\c1ccc([N+](=O)[O-])s1	x	x	-5	x	n
O=c1[nH]c(=O)n(-c2ccccc2)c(O)c1/C=C1/C(c2ccccc2)=Nc2ccccc21	n	31	n	n	80
C/C(=N\NC(=S)Nc1ccccc1)c1c(O)n(C)c(=O)n(C)c1=O	+	n	n	n	n
C=CCn1c(O)c(/C=C2/C=CC=N2)c(=O)[nH]c1=O	n	n	n	n	n
Cc1ccc(/C=C2\C(=O)NC(=S)N(c3ccccc3F)C2=O)s1	n	33	-3.7	n	n
O=c1[nH]c(=O)n(Cc2ccccc2Cl)c(O)c1/C=C1/C=CC=N1	n	29	n	n	n

Bioassay records deposited in PubChem by several laboratories.
